From ChEMBL document CHEMBL1134679, “Exploiting subsite S1 of trypsin-like serine proteases for selectivity: potent and selective inhibitors of urokinase-type plasminogen activator” (J Med Chem, 2001) come the findings set out here.

Some results are limits rather than exact numbers.

One data set addresses Coagulation factor X (Homo sapiens, UniProt P00742). Nature of the data set: Binding affinity against human coagulation factor X.
The target in a further data set is Plasma kallikrein (Homo sapiens, UniProt P03952). Nature of the data set: The compound was tested for inhibition of human p-kallikrein.
Sequence of Plasma kallikrein (P03952 20-390 limits assumed): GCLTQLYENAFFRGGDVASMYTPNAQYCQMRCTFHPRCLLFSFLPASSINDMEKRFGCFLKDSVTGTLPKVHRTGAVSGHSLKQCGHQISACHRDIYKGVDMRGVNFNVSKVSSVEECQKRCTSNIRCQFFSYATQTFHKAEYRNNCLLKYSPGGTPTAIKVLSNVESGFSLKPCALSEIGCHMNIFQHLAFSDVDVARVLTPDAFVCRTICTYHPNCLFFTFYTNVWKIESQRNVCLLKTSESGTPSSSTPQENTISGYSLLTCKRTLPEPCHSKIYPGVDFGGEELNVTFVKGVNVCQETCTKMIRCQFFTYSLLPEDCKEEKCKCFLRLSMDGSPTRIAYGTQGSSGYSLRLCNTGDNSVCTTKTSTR
Sequence of Plasma kallikrein (P03952 391-638 limits assumed): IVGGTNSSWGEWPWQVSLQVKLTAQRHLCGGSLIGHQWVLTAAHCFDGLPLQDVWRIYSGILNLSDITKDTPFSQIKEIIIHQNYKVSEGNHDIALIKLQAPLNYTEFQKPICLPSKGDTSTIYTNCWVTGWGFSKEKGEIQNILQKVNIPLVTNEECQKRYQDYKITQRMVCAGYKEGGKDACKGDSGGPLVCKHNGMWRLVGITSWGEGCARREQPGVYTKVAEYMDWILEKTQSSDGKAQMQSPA
The target of data set [1] is Urokinase-type plasminogen activator (Homo sapiens, UniProt P00749). Nature of the data set: The compound was tested for inhibition of human urokinase type plasminogen activator (microPa).
For a further data set, the target named is Prothrombin (Homo sapiens, UniProt P00734). Nature of the data set: The compound was tested for inhibition of human thrombin.
For a further data set, the target named is Trypsin (Homo sapiens, UniProt P07477+P07478+P35030). Nature of the data set: The compound was tested for inhibition of human trypsin. The class given is protein assay.
The target in data set [2] is Tissue-type plasminogen activator (Homo sapiens, UniProt P00750). Nature of the data set: The compound was tested for inhibition of human tissue plasminogen activator.
Sequence of Tissue-type plasminogen activator (P00750 whole entry): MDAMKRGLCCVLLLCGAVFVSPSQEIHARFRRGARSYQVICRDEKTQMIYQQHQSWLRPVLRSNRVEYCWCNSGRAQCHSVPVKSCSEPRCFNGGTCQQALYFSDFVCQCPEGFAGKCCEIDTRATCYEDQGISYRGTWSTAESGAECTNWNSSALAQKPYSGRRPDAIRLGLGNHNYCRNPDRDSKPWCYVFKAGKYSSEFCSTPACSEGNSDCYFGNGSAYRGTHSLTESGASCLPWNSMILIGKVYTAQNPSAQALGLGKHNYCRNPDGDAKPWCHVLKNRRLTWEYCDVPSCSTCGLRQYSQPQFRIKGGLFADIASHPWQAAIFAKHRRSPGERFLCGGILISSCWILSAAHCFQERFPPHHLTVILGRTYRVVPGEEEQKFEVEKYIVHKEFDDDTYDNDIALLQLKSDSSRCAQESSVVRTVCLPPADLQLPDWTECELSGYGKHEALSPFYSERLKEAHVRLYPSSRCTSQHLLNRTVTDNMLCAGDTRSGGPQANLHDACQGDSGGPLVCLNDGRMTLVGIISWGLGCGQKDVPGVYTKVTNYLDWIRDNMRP
A further data set has as its target T1, Coagulation factor VII (Homo sapiens, UniProt P08709).
T1 sequence (P08709 whole entry): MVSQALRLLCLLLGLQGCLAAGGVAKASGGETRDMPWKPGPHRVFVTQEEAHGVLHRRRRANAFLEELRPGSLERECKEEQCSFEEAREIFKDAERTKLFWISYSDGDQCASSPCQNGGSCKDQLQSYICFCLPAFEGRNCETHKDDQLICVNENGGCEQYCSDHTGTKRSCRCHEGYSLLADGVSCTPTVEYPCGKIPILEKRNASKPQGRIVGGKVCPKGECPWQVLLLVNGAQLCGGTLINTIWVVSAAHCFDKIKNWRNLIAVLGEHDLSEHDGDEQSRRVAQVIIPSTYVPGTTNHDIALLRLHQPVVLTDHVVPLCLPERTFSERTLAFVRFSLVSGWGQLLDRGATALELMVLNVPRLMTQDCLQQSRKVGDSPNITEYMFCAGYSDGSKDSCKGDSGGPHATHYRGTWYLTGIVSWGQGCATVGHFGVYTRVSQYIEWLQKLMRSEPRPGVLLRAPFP
The experiment in a line: The compound was tested for inhibition of human coagulation factor VII.

Data set [3] concerns Rattus norvegicus. Nature of the data set: Integrated area under the plasma concentration in Sprague-Dawley Rat (Wt 294) was determined after iv administration at a dose of 2 mg/kg. The class given is ADME, organism-based. Details: dose 2 mg/kg, route intravenous. The note with it: in vivo. Summed up:
(§1)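 Male Sprague-Dawley rats, three per group, received a single IV tail-vein bolus in 40% PEG400/H2O (1 or 2 mg/mL). Jugular blood was drawn into heparin at several times up to 24 h. Plasma was held at −80 °C, then assayed by LC-MS/MS against standard curves of 1–10000 ng/mL (LOQ 6 ng/mL). Parameters are mean ± SD; AUC runs 0 to infinity; volume of distribution is central compartment.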

The nature of data set [4]: Volume of distribution at steady state in Sprague-Dawley Rat (Wt 294) was determined after iv administration at a dose of 2 mg/kg. The format is ADME, organism-based. The arrangement: dose 2 mg/kg, route intravenous. The following applies: in vivo, read-out: Vss. Summed up:
as §1

Data set [5] in a line: Volume of distribution in Sprague-Dawley Rat (Wt 294) was determined after iv administration at a dose of 2 mg/kg. Details: dose 2 mg/kg, route intravenous. The class given is ADME, organism-based. The note with it: in vivo, read-out: Vc. In a few lines: as §1
Data set [6] can be described thus: Mean residence time of compound in Sprague-Dawley Rat (Wt 294) was determined after iv administration at a dose of 2 mg/kg. The class given is ADME, organism-based. The arrangement: dose 2 mg/kg, route intravenous. The note with it: in vivo. Summed up:
as §1

A short description of data set [7]: Plasma clearance of compound in Sprague-Dawley Rat (Wt 294) was determined after iv administration at a dose of 2 mg/kg. The note with it: read-out: Clp. Details: dose 2 mg/kg, route intravenous. The class given is ADME, organism-based. In a few lines:
as §1

A short description of data set [8]: terminal half-life in Sprague-Dawley Rat (Wt 294) was determined after iv administration at a dose of 2 mg/kg. Details: dose 2 mg/kg, route intravenous. The format is ADME, organism-based. The following applies: in vivo. In a few lines: as §1
A short description of data set [9]: mean residence time in Sprague-Dawley Rat (Wt 286) was determined after iv administration at a dose of 1 mg/kg. The class given is ADME, organism-based. Details: dose 1 mg/kg, route intravenous. The following applies: in vivo. In a few lines:
as §1

A short description of data set [10]: Plasma clearance of compound in Sprague-Dawley Rat (Wt 286) was determined after iv administration at a dose of 1 mg/kg. The format is ADME, organism-based. The arrangement: dose 1 mg/kg, route intravenous. The following applies: read-out: Clp. Summed up:
as §1

The subject of data set [11] is Rattus norvegicus. The experiment in a line: Area undercurve in Sprague-Dawley Rat (Wt 286) was determined after iv administration at a dose of 1 mg/kg. The class given is ADME, organism-based. The arrangement: dose 1 mg/kg, route intravenous. The note with it: in vivo. Summed up: as §1
A short description of data set [12]: Volume of distribution at steady state in Sprague-Dawley Rat (Wt 286) was determined after iv administration at a dose of 1 mg/kg. The class given is ADME, organism-based. The arrangement: dose 1 mg/kg, route intravenous. The note with it: in vivo, read-out: Vss. In a few lines:
as §1

Data set [13] can be described thus: terminal half-life in Sprague-Dawley Rat (Wt 286) was determined after iv administration at a dose of 1 mg/kg. The format is ADME, organism-based. The arrangement: dose 1 mg/kg, route intravenous. The following applies: in vivo. In a few lines: as §1
Data set [14] is described as follows: Volume of distribution in Sprague-Dawley Rat (Wt 286) was determined after iv administration at a dose of 1 mg/kg. The format is ADME, organism-based. The arrangement: dose 1 mg/kg, route intravenous. The note with it: in vivo, read-out: Vc. In a few lines:
as §1

Sequence of Coagulation factor X (P00742 41-179 limits assumed): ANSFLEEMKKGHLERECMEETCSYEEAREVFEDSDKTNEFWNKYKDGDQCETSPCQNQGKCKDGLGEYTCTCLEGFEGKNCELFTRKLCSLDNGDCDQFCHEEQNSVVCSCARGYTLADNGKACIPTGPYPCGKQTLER
Sequence of Coagulation factor X (P00742 235-488 limits assumed): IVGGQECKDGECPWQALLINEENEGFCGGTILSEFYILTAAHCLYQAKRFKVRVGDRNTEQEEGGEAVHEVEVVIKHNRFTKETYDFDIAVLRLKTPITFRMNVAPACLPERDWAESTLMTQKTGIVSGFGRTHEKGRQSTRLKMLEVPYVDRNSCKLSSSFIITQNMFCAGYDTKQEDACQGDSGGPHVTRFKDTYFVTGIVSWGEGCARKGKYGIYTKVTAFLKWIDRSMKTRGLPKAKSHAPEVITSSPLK

Regarding `N=C(N)c1ccc2[nH]c(-c3cccc(-c4ccccc4)c3O)cc2c1Cl`, the Ki – broadly, a dissociation constant, usually derived from enzyme kinetics or from competition with a known ligand – at Coagulation factor X was found to be 5.2 µM; on Plasma kallikrein it was 1.3 µM; in data set [1], 0.49 µM; on Prothrombin it was 65 µM; at Trypsin, 4.7 µM; in [2], 3.3 µM. This compound also yielded a Ki on Coagulation factor VII of 5.5 µM.
Consider `COc1cc2[nH]c(-c3cccc(-c4ccccc4)c3O)cc2cc1C(=N)N`, for which the Ki is 26 µM at Coagulation factor X; 0.6 µM at Plasma kallikrein; 0.36 µM in data set [1]; more than 75 µM at Prothrombin; 14 µM on Trypsin; 16 µM at Coagulation factor VII.
Consider `Cc1cc2[nH]c(-c3cccc(-c4ccccc4)c3O)cc2cc1C(=N)N`, for which the Ki was more than 75 µM on Coagulation factor X; 4.8 µM on Plasma kallikrein; 0.1 µM in data set [1]; more than 75 µM on Prothrombin; 1.6 µM at Trypsin; 39 µM in data set [2]. At Coagulation factor VII, this compound displayed a Ki of 7 µM.
Consider `N=C(N)c1cc2cc(-c3cccc(-c4ccccc4)c3O)[nH]c2cc1O`, for which the Ki was more than 75 µM at Coagulation factor X; 1.3 µM on Plasma kallikrein; more than 75 µM on Prothrombin; 50 µM on Trypsin; more than 75 µM on Coagulation factor VII.
Turning to `N=C(N)c1cc2cc(-c3cccc(-c4ccccc4)c3O)[nH]c2cc1F`, the Ki at Plasma kallikrein came to 0.11 µM; at Prothrombin it was 7.5 µM; at Trypsin, 1.1 µM; at Coagulation factor VII, 0.75 µM.
As to `N=C(N)c1cc2cc(-c3cccc(-c4ccccc4)c3O)[nH]c2cc1Cl`, the AUC – broadly, concentration integrated over time – in the data set on Rattus norvegicus [3] amounted to 1.42 µM·h. In addition, the results for the Vd in [4] and in [5] were 7.7 L/kg and 0.346 L/kg, respectively. For the same compound, the MRT (in general, a mean duration of stay, worked out from the concentration-time curve) in data set [6] was 2.17 h. Also, the clearance in [7] was 59 mL/min/kg. For the same compound, the half-life (usually the time in which the quantity being followed falls by half) in data set [8] was determined as 3.15 h.
With `N=C(N)c1ccc2[nH]c(-c3cccc(-c4ccccc4)c3O)cc2c1`, the Ki was determined as 0.0019 µM on Plasma kallikrein, 0.13 µM on Trypsin and 0.16 µM on Coagulation factor VII. For the same compound, the MRT in [9] is 1.77 h. In addition, the clearance in data set [10] worked out at 121 mL/min/kg. In the data set with Rattus norvegicus [11], this compound returned an exposure (AUC) of 0.4 µM·h. In addition, the Vd in data set [12] came out at 11.9 L/kg; in [14] it was 1.56 L/kg. This compound showed a half-life in data set [13] of 1.7 h.
